Tests used:
[1] = molecular target: T1, D1-active mutant (E578Q) (Homo sapiens, UniProt P55072, E578Q); conditions: previous studies of the authors; cited from earlier work
[2] = molecular target: T1, D1-active mutant (E578Q); assay: ATPase assay, D1-active Walker B mutant; type: biochemical
How it was run: (§1)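 Human p97 (WT or the Walker B mutant named), 25 nM monomer, in 50 mM Tris pH 7.4, 20 mM MgCl2, 1 mM EDTA, 0.5 mM TCEP, 0.01% Triton X-100 and 200 μM ATP. An initial 4-dose titration (30, 10, 3.3, 1.1 μM) was run in triplicate, then an 8-dose titration (30 down to 0.04 μM, plus 0). ATPase activity was read with Biomol Green reagent.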

[3] = molecular target: T2, p97-p47 complex (Homo sapiens, UniProt P55072); conditions: cited from earlier work; for inhibition of the p97-p47 complex compared to p97 alone, in words: Figure 1 legend, earlier work of the authors; for fold decrease in potency caused by p47 (p97-p47 complex versus p97): previously found by the authors
T2 sequence (P55072 whole entry): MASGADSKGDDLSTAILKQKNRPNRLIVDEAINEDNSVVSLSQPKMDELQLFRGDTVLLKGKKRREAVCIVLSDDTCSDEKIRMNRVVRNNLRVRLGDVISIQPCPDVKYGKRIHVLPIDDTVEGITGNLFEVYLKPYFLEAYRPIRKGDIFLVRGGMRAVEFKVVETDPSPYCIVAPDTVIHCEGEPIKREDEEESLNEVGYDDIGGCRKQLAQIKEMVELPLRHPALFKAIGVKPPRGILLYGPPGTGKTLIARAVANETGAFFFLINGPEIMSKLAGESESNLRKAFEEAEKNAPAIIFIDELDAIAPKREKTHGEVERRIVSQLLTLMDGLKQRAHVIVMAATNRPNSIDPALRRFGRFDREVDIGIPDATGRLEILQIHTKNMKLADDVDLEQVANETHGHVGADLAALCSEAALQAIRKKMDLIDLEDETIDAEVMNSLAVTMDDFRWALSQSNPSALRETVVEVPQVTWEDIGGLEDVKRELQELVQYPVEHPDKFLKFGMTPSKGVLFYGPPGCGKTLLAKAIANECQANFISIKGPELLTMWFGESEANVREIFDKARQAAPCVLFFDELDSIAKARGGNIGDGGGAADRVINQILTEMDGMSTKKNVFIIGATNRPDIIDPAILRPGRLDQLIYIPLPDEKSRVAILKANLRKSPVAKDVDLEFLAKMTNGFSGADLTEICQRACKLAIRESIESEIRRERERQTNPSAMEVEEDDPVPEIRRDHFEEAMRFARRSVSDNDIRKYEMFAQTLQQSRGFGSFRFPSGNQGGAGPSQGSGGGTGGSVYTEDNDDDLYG
T2 sequence (Q9UNZ2 whole entry partner): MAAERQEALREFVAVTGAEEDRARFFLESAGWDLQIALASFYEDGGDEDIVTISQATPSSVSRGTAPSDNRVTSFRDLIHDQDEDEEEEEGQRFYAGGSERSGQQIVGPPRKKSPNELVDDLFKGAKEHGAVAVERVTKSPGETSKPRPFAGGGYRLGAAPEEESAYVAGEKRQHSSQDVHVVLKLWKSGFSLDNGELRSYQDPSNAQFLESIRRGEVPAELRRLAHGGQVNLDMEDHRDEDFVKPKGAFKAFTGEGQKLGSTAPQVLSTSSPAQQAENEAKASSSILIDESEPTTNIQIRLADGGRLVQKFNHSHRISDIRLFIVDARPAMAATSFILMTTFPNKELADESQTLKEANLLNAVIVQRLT

[4] = molecular target: wild-type p97 (Homo sapiens, UniProt P55072); assay: ATPase assay, wild type p97; type: biochemical
Chain of wild-type p97 (P55072 whole entry): as the sequence (P55072 whole entry) above
How it was run: as §1

[5] = molecular target: D2-active mutant (E305Q) (Homo sapiens, UniProt P55072, E305Q); assay: ATPase assay, D2-active Walker B mutant; type: biochemical
Chain of D2-active mutant (E305Q) (P55072 whole entry E305Q): as the sequence (P55072 whole entry) above, with E305Q counted along it
How it was run: as §1

[6] = molecular target: T2, p97-p47 complex; assay: ATPase assay, p97-p47 complex; type: biochemical
How it was run: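 The p97-p47 complex was formed by adding p47 to 400 nM final with human p97 at 25 nM monomer. Buffer was 50 mM Tris pH 7.4, 20 mM MgCl2, 1 mM EDTA, 0.5 mM TCEP, 0.01% Triton X-100 and 200 μM ATP. Titrations were 4-dose in triplicate (30–1.1 μM), then 8-dose (30–0.04 μM, plus 0). Activity was detected with Biomol Green reagent.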

T1 sequence (P55072 whole entry E578Q): as the sequence (P55072 whole entry) above, with E578Q counted along it

| Compound | domain selectivity D1 versus D2, in words [1] | domain selectivity D1 versus D2 (E578Q versus E305Q mutants), in words ([2]; 8-dose titration, Figure 3 / Table S1) | inhibition of the p97-p47 complex compared to p97 alone, in words [3] | fold decrease in potency caused by p47 (p97-p47 complex versus p97) [3] | IC50 [4] | IC50 [5] | fold increase of IC50 against the D2-active mutant (E305Q) compared to WT p97 ([5]; 200 μM ATP) | selectivity toward the D2 domain ([5]; D2 versus D1) | IC50 [6] | IC50 [2] | fold increase of IC50 against the D1-active mutant (E578Q) compared to WT p97 ([2]; 200 μM ATP) |
| --- | --- | --- | --- | --- | --- | --- | --- | --- | --- | --- | --- |
| Cc1cc(OCc2nnc(SC3CCCC3)n2-c2cccnc2)ccc1-c1ccc(S(C)(=O)=O)cc1 [NMS-873] | inhibit both the D1 and D2 ATPase domains | inhibited the ATPase activity of both the D1 and D2 domains |  |  |  |  |  |  |  |  |  |
| COc1cccc2c(NCc3ccccc3)nc(-n3c(N)nc4ccccc43)nc12 [ML240] | selectively inhibit D2 |  | less inhibition of the p97-p47 complex | ~ 50 fold |  |  |  |  |  |  |  |
| c1ccc(CNc2nc(N3CCOc4ccccc43)nc3c2CCCC3)cc1 [ML241] | selectively inhibit D2 |  | less inhibition of the p97-p47 complex | ~ 50 fold |  |  |  |  |  |  |  |
| c1ccc(CNc2nc(NCc3ccccc3)c3ccccc3n2)cc1 [DBeQ, N2,N4-dibenzylquinazoline-2,4-diamine] | inhibit both the D1 and D2 ATPase domains |  |  |  | 5.4 µM | 7.6 µM | 1.4 fold | 3 fold | 12.3 µM | 13.1 µM | 2.4 fold |

— publication PMC4280364 (ChemMedChem, 2014)
